ChEMBL document CHEMBL1141286, “Benzochromenones from the marine crinoid Comantheria rotula inhibit hypoxia-inducible factor-1 (HIF-1) in cell-based reporter assays and differentially suppress the growth of certain tumor cell lines” (J Nat Prod, 2007)
Calls of active or inactive are those of the source. No cut-off for these calls is given here.

Experiments:
[1] = Inhibition of 1,10-phenanthroline-induced HIF1 activation in PC3 cells by TK-luciferase assay; type: cell-based; settings: Homo sapiens, PC-3
Outline: (§1)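 HIF-1 reporter (pHRE-TK-Luc) assays in transfected PC-3 or T47D cells; HIF-1 induced by hypoxia or by the hypoxia mimetic 1,10-phenanthroline (10 μM); compounds at half-log concentrations; luciferase activity measured; IC50 from experiments in triplicate.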

[2] = Inhibition of HIF1 activation in PC3 cells by TK-luciferase assay; type: cell-based; settings: Homo sapiens, PC-3; outline: as §1
T47D [3] = assay: Inhibition of hypoxia induced VEGF protein secretion in human T47D cells at 10 uM after 16 hrs by ELISA; type: functional; set-up: scale not given: the % may be the effect or the level left
Outline: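 Exponentially growing T47D cells exposed to hypoxia (1% O2) with compound (10 μM) for 16 hr; secreted VEGF protein in conditioned media by ELISA, normalized to protein in cell lysates (micro BCA).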

[4] = Inhibition of 1,10-phenanthroline-induced HIF1 activation in T47D cells by TK-luciferase assay; type: cell-based; settings: Homo sapiens; outline: as §1
T47D [5] = assay: Inhibition of 1,10-phenanthroline-induced VEGF protein secretion in human T47D cells at 10 uM after 16 hrs by ELISA; type: functional, cell-based
Outline: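 T47D cells stimulated with 1,10-phenanthroline, compound at 10 μM; secreted VEGF in conditioned media by ELISA, normalized to cell-lysate protein.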

[6] = target: Hypoxia inducible factors; HIF-1-alpha, HIF-2-alpha (Homo sapiens, UniProt Q16665+Q99814); assay: Inhibition of HIF1 activation in human T47D cells by TK-luciferase assay; type: cell-based; outline: as §1
[7] = DPPH radical scavenging activity relative to Trolox; type: functional; set-up: concentration or dose not given beside the values
Outline: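 Compounds were made up as DMSO stocks and diluted in isopropanol to a final 10 μM. Each was mixed with DPPH in isopropanol at 10 μM or 30 μM DPPH, and absorbance was read at 515 nm. Scavenging was calculated as [1 − OD515(compound)/OD515(control)] × 100, then expressed as a percentage of Trolox activity. One experiment was run in triplicate.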

[8] = Inhibition of luciferase at 30 uM
Outline: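 Purified recombinant firefly luciferase (QuantiLum, 46.8 μg mL−1) mixed with compound in passive lysis buffer containing BSA (1 mg mL−1); equal volume of luciferase substrate added, light output read; percentage inhibition relative to DMSO control; concentration-response curves up to 30 μM.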

CCCc1cc(=O)c2c(O)cc3cc(O)cc(OC)c3c2o1 [COMAPARVIN]
IC50 [1]: > 10 µM
IC50 [2]: > 10 µM
Activity (T47D [3]): 27%
IC50 [4]: 3 µM
Activity (T47D [5]): inactive
IC50 [6]: 3 µM

CCCc1cc(=O)c2c(OC)c3c(OC)cc(O)cc3cc2o1 [NEOCOMANTHERIN]
IC50 [1]: 3.7 µM
IC50 [2]: 3.2 µM
Activity [7]: 40%
IC50 [4]: 1.9 µM
inhibition [8]: 48%
Activity (T47D [5]): inactive
IC50 [6]: 2.7 µM
